Experimental findings from ChEMBL document CHEMBL1140698, “Design, synthesis, and anti-inflammatory properties of orally active 4-(phenylamino)-pyrrolo[2,1-f][1,2,4]triazine p38alpha mitogen-activated protein kinase inhibitors” (J Med Chem, 2008) are described below.

Data set [1] can be described thus: Drug level in rat plasma at 10 mg/kg, po after 0.5 hrs. The data set is classed as ADME, organism-based. Also on record: dose 10 mg/kg, route oral. The method in brief:
(§1)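 Rats given a single oral 10 mg/kg dose in 9/0.5/0.5 water/EtOH/Tween 80. Plasma drug level measured at 0.5 h and AUC0-4h calculated, each as the average of 2 rats.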

A short description of data set [2]: AUC (0 to 4 hrs) in rat at 10 mg/kg, po. Further details: time < 4 hr, dose 10 mg/kg, route oral. As to conditions: plasma. The data set is classed as ADME, organism-based. The method in brief: as §1
Data set [3] is described as follows: Cmax in mouse at 5 mg/kg, iv or 10 mg/kg, po. The note with it: in vivo. In kind it is ADME, organism-based. The method in brief:
(§2)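 Mice dosed at 5 mg/kg i.v. or 10 mg/kg p.o., 3 mice per group. Values given as average ± SEM.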

Data set [4] can be described thus: Volume of distribution at steady state in mouse 5 mg/kg, iv or 10 mg/kg, po. In kind it is ADME, organism-based. The note with it: in vivo, read-out: Vdss. The method in brief: as §2
Data set [5] in a line: Mean residence time in mouse at 5 mg/kg, iv or 10 mg/kg, po. The data set is classed as ADME, organism-based. The note with it: in vivo. The method in brief:
as §2

In the next data set the test system is Caco-2. Put plainly: Intrinsic permeability across human Caco-2 cells. The data set is classed as ADME, cell-based. For orientation: Passage across Caco-2 layers is used to estimate intestinal permeability.
A short description of data set [6]: Metabolic stability in rat liver microsome after 10 mins. In kind it is ADME. The note with it: liver microsomes, read-out: Stability. The method in brief:
(§3)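 Rat or pooled human (10 donors) liver microsomes at about 1 mg/mL protein, 1 mM NADPH, 56 mM potassium phosphate pH 7.4, compound 3 µM final, 37 °C. Quenched with acetonitrile and parent drug quantified by LC/MS/MS. Percent parent remaining at 10 min, n = 1.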

Data set [7] is described as follows: Tmax in mouse at 5 mg/kg, iv or 10 mg/kg, po. The note with it: in vivo. In kind it is ADME, organism-based. The method in brief: as §2
Data set [8] is described as follows: Metabolic stability in human liver microsome after 10 mins. The note with it: liver microsomes, read-out: Stability. The data set is classed as ADME. The method in brief:
as §3
A general note: Liver microsomes are vesicles of endoplasmic reticulum, rich in cytochrome P450 enzymes.

Data set [9] in a line: Bioavailability in mouse at 10 mg/kg, po. In kind it is ADME, organism-based. The note with it: in vivo. The method in brief:
as §2

Data set [10] can be described thus: Half life in mouse at 5 mg/kg, iv or 10 mg/kg, po. In kind it is ADME, organism-based. As to conditions: in vivo. The method in brief: as §2
Data set [11] in a line: Clearance in mouse at 5 mg/kg, iv or 10 mg/kg, po. The data set is classed as ADME, organism-based. The note with it: in vivo. The method in brief: as §2
Data set [12] in a line: AUC (0 to 8 hrs) in mouse 5 mg/kg, iv or 10 mg/kg, po. In kind it is ADME, organism-based. The note with it: plasma. The method in brief:
as §2

Each structure is given as a SMILES string.

As usually defined, the AUC(0-t) is the area under the concentration-time curve up to a stated or last time point. A higher AUC(0-t) goes with high exposure. The term Cmax denotes the peak of the concentration-time curve. Broadly, the MRT is a mean duration of stay, worked out from the concentration-time curve. In general, Papp refers to a coefficient for how fast a substance crosses the barrier. As a reminder, the Tmax is the time from dosing to the highest level. One may read the bioavailability as dose-corrected exposure relative to a reference, in per cent. High values mean good availability, low ones poor availability. For orientation: half-life means how long it takes for the measured level to halve. The low end stands for rapid decline, the high end for slow decline.

The compound `CCNC(=O)c1cn2ncnc(Nc3cc(C(=O)NOC)ccc3C)c2c1C` came in with a concentration at 0.5 h in data set [1] of 0.8 µM. Besides, the AUC(0-t) at 4 h in [2] was determined as 0.7 µM·h. Also, in [3], the concentration peaked (Cmax) at 3.1 µM. Moreover, in data set [4], the Vd was 7.6 L/kg. For the same compound, in [5], the MRT came to 1.4 h. This compound also yielded a Papp in the data set with Caco-2 of 20 nm/s. The figures for the remaining at 10 min in [6] and in data set [8] were 100% and 69%, respectively. The Tmax in [7] stood at 15 min. The bioavailability in data set [9] came to 79%. The compound further had a half-life in [10] of 132 min. The same compound yielded a clearance in data set [11] of 93 mL/min/kg. In [12], the AUC(0-t) stood at 3.6 µM·h.
Take `CONC(=O)c1ccc(C)c(Nc2ncnn3cc(C(=O)NCc4ccccn4)c(C)c23)c1`: in data set [1], the concentration at 0.5 h amounted to 3.4 µM. The AUC(0-t) at 4 h in data set [2] is 2.8 µM·h.
As for `CONC(=O)c1ccc(C)c(Nc2ncnn3cc(C(=O)N[C@@H](C)c4ccccc4)c(C)c23)c1`, the concentration at 0.5 h in data set [1] worked out at 2.1 µM. For the same compound, the AUC(0-t) at 4 h in data set [2] is 2.1 µM·h. Further, the highest concentration (Cmax) in [3] came to 3.7 µM. The Vd in [4] was determined as 1.5 L/kg. This compound also gave an MRT in data set [5] of 0.8 h. This compound gave a Papp in the data set on Caco-2 of 131 nm/s. Also, the figures for the remaining at 10 min in data set [6] and in data set [8] were 90% and 72%, respectively. Moreover, in data set [7], the Tmax worked out at 30 min. Also, the bioavailability in data set [9] is 34%. This compound also gave a half-life in data set [10] of 72 min. Moreover, the clearance in data set [11] was found to be 31 mL/min/kg. In addition, in data set [12], the AUC(0-t) amounted to 3.8 µM·h.
The compound `CCCNC(=O)c1cn2ncnc(Nc3cc(NC(=O)OCC)ccc3C)c2c1C` yielded a concentration at 0.5 h in data set [1] of 0.4 µM. Besides, in [2], the AUC(0-t) at 4 h was determined as 0.7 µM·h.
On to `CCCNC(=O)c1cn2ncnc(Nc3cc(C(=O)NOC)ccc3C)c2c1C`, for which the concentration at 0.5 h in data set [1] was 6.6 µM. This compound also showed an AUC(0-t) at 4 h in data set [2] of 2.1 µM·h. The Cmax in [3] was 18 µM. For the same compound, the Vd in data set [4] turned out to be 1.6 L/kg. For the same compound, the MRT in data set [5] stood at 1 h. The compound further had a Papp in the data set with Caco-2 of 58 nm/s. In addition, the remaining at 10 min in [6] is 82%; in [8], 83%. Moreover, the Tmax in [7] was determined as 15 min. The compound also gave a bioavailability in [9] of 97%. The compound also gave a half-life in [10] of 150 min. For the same compound, in [11], the clearance was determined as 28 mL/min/kg. Moreover, the AUC(0-t) in data set [12] worked out at 13 µM·h.
In data set [1], `CONC(=O)c1ccc(C)c(Nc2ncnn3cc(C(=O)NC(C)C)c(C)c23)c1` displayed a concentration at 0.5 h of 3.8 µM. This compound registered an AUC(0-t) at 4 h in [2] of 3.7 µM·h.
`CC[C@H](C)NC(=O)c1cn2ncnc(Nc3cc(C(=O)NOC)ccc3C)c2c1C` returned a concentration at 0.5 h in data set [1] of 4.3 µM. Further, the AUC(0-t) at 4 h in data set [2] was found to be 9.2 µM·h. In addition, the remaining at 10 min in data set [6] amounted to 96%; in data set [8], 62%.
